Laboratory results from ChEMBL document CHEMBL4680287, “Ibrexafungerp: An orally active β-1,3-glucan synthesis inhibitor” (Bioorg Med Chem Lett, 2021).

Key:
[1] = Inhibition of beta-1,3-glucan synthase in Candida albicans MY1055 microsomal membrane assessed as inhibition of TCA-insoluble material formation using UDP-[3H]-glucose as substrate incubated for 2 hrs in presence of GTP by radioactivity-based assay; assay type: microsomes, Microsome
In short: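 GS IC50 measured using Candida albicans MY1055 microsomal membrane fragments as the enzyme source.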

[2] = system: Candida albicans; assay: Antifungal activity against Candida albicans MY1055 assessed as fungal growth inhibition measured after 24 hrs by liquid microdilution method; assay type: functional
In short: (§1)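 Broth microdilution per CLSI protocols in RPMI medium. Read-out is the MIC, the lowest concentration completely inhibiting fungal growth. Run without serum and with added serum.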

[3] = system: Aspergillus fumigatus; assay: Antifungal activity against Aspergillus fumigatus MF5668 assessed inhibition of fungal growth by measuring morphological changes measured after 24 hrs by microscopy; assay type: functional; conditions: read-out: MEC
In short: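 Microdilution per CLSI protocols in RPMI medium. Read-out is the minimum effective concentration (MEC). Run without serum and with 50% human serum.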

[4] = system: Candida albicans; assay: Antifungal activity against Candida albicans MY1055 assessed as fungal growth inhibition measured after 24 hrs in presence of 50% mouse serum by liquid microdilution method; assay type: functional; in short: as §1
[5] = Dose normalized AUC in po dosed mouse; assay type: ADME, organism-based; conditions: in vivo
[6] = Oral bioavailability in mouse; assay type: ADME, organism-based; conditions: in vivo
In short: (§2)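 Oral bioavailability calculated as oral AUC normalized to the IV dose, divided by the IV AUC.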

[7] = system: Candida albicans; assay: Antifungal activity against Candida albicans MY1055 infected in DBA/2 mouse model of disseminated candidiasis assessed as reduction in fungal burden in kidney by measuring log change in colony forming units at 25 mg/kg, po bid for 7 days by TOKA; assay type: functional; conditions: time 7 day
In short: (§3)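 Murine disseminated candidiasis model (TOKA) in mice challenged with C. albicans MY1055 at 2.44 x 10^4 CFU/mouse. Dosed PO, or IP where stated. Kidneys collected aseptically 7 days after challenge and CFUs/g counted. Change in log CFU/g is relative to sham-treated controls; significance by two-tailed t test. Clearance is the percentage of kidneys below the detection limit.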

[8] = system: Candida albicans; assay: Antifungal activity against Candida albicans MY1055 infected in DBA/2 mouse model of disseminated candidiasis assessed as reduction in fungal burden in kidney by measuring log change in colony forming units at 12.5 mg/kg, po bid for 7 days by TOKA; assay type: functional; conditions: time 7 day; in short: as §3
[9] = system: Candida albicans; assay: Antifungal activity against Candida albicans MY1055 infected in DBA/2 mouse model of disseminated candidiasis assessed as reduction in fungal burden in kidney by measuring log change in colony forming units at 6.25 mg/kg, po bid for 7 days by TOKA; assay type: functional; conditions: time 7 day; in short: as §3
[10] = Clearance in mouse; assay type: ADME, organism-based; conditions: in vivo
[11] = Half life in mouse; assay type: ADME, organism-based; conditions: in vivo
[12] = Clearance in rat; assay type: ADME; conditions: in vivo
[13] = Half life in rat; assay type: ADME; conditions: in vivo
[14] = Dose normalized AUC in po dosed rat; assay type: ADME, organism-based; conditions: in vivo
[15] = Oral bioavailability in rat; assay type: ADME, organism-based; conditions: in vivo; in short: as §2
[16] = Clearance in dog; assay type: ADME, Canis lupus familiaris; conditions: in vivo
[17] = Half life in dog; assay type: ADME, Canis lupus familiaris; conditions: in vivo
[18] = Dose normalized AUC in po dosed dog; assay type: ADME, organism-based, Canis lupus familiaris; conditions: in vivo
[19] = Oral bioavailability in dog; assay type: ADME, organism-based, Canis lupus familiaris; conditions: in vivo; in short: as §2
[20] = Clearance in rhesus monkey; assay type: ADME, Macaca mulatta; conditions: in vivo
[21] = Half life in rhesus monkey; assay type: ADME, Macaca mulatta; conditions: in vivo
[22] = Dose normalized AUC in po rhesus monkey; assay type: ADME, organism-based, Macaca mulatta; conditions: in vivo
[23] = Oral bioavailability in rhesus monkey; assay type: ADME, organism-based, Macaca mulatta; conditions: in vivo; in short: as §2
[24] = system: Candida albicans; assay: Antifungal activity against Candida albicans MY1055 infected in ip dosed DBA/2 mouse model of disseminated candidiasis assessed as reduction in fungal burden in kidney administered bid for 7 days by TOKA; assay type: functional; conditions: 168 h, time 7 day; in short: as §3
[25] = system: Candida albicans; assay: Antifungal activity against Candida albicans MY1055 infected in DBA/2 mouse model of disseminated candidiasis assessed as reduction in fungal burden in kidney by measuring log change in colony forming units at 12.5 mg/kg, ip bid for 7 days by TOKA; assay type: functional; conditions: time 7 day; in short: as §3
[26] = system: Aspergillus fumigatus; assay: Antifungal activity against Aspergillus fumigatus MF5668 infected in DBA/2N mouse assessed as mouse survival at 12.5 mg/kg, ip bid administered for 7 days starting from 15 to 30 mins post infection and measured up to 21 days relative to control; assay type: functional; conditions: 168 h, time 7 day
In short: (§4)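 DBA/2N mice were infected IV with A. fumigatus MF5668 (6.7 x 10^5 CFU/mouse) and treated IP bid for 7 days. Percent survival per dose group was scored at the end of the 21-day survival model and compared with the sham-treated control group.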

[27] = system: Aspergillus fumigatus; assay: Antifungal activity against Aspergillus fumigatus MF5668 infected in DBA/2N mouse assessed as mouse survival at 6.25 mg/kg, ip bid administered for 7 days starting from 15 to 30 mins post infection and measured up to 21 days relative to control; assay type: functional; conditions: 168 h, time 7 day; in short: as §4
[28] = system: Aspergillus fumigatus; assay: Antifungal activity against Aspergillus fumigatus MF5668 infected in DBA/2N mouse assessed as mouse survival at 3.125 mg/kg, ip bid administered for 7 days starting from 15 to 30 mins post infection and measured up to 21 days relative to control; assay type: functional; conditions: 168 h, time 7 day; in short: as §4
[29] = system: Aspergillus fumigatus; assay: Antifungal activity against Aspergillus fumigatus MF5668 infected in ip dosed DBA/2N mouse assessed as 90% mouse survival administered bid administered for 7 days starting from 15 to 30 mins post infection and measured up to 21 days; assay type: functional; conditions: 168 h, time 7 day
[30] = system: Aspergillus fumigatus; assay: Antifungal activity against Aspergillus fumigatus MF5668 infected in DBA/2N mouse assessed as mean survival time at 12.5 mg/kg, ip bid administered for 7 days starting from 15 to 30 mins post infection and measured up to 21 days; assay type: functional; conditions: time 7 day
In short: (§5)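 DBA/2N mice were challenged IV with A. fumigatus MF5668 at 6.7 x 10^5 CFU/mouse, then dosed IP twice daily for 7 days. Survival was followed over a 21-day model, and mean survival time in days was recorded per dose group. A sham-treated control group was run alongside.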

[31] = system: Aspergillus fumigatus; assay: Antifungal activity against Aspergillus fumigatus MF5668 infected in DBA/2N mouse assessed as mean survival time at 6.25 mg/kg, ip bid administered for 7 days starting from 15 to 30 mins post infection and measured up to 21 days; assay type: functional; conditions: time 7 day; in short: as §5
[32] = system: Aspergillus fumigatus; assay: Antifungal activity against Aspergillus fumigatus MF5668 infected in DBA/2N mouse assessed as mean survival time at 3.125 mg/kg, ip bid administered for 7 days starting from 15 to 30 mins post infection and measured up to 21 days; assay type: functional; conditions: time 7 day; in short: as §5
[33] = system: Aspergillus fumigatus; assay: Antifungal activity against Aspergillus fumigatus MF5668 infected in DBA/2N mouse assessed as mouse survival at 1.56 mg/kg, ip bid administered for 7 days starting from 15 to 30 mins post infection and measured up to 21 days relative to control; assay type: functional; conditions: 168 h, time 7 day; in short: as §4
[34] = system: Aspergillus fumigatus; assay: Antifungal activity against Aspergillus fumigatus MF5668 infected in DBA/2N mouse assessed as mean survival time at 1.56 mg/kg, ip bid administered for 7 days starting from 15 to 30 mins post infection and measured up to 21 days; assay type: functional; conditions: time 7 day; in short: as §5
[35] = system: Aspergillus fumigatus; assay: Antifungal activity against Aspergillus fumigatus MF5668 infected in ip dosed DBA/2N mouse assessed as 50% mouse survival administered bid administered for 7 days starting from 15 to 30 mins post infection and measured up to 21 days; conditions: 168 h

## CC(C)[C@@H](C)[C@@]1(C)CC[C@]2(C)[C@H]3CC[C@@H]4[C@@]5(COC[C@@]4(C)[C@@H](OC[C@](C)(N)C(C)C)[C@H](n4ncnc4-c4ccncc4)C5)C3=CC[C@@]2(C)[C@@H]1C(=O)O
[1]
  IC50: 0.002 µg/mL
[2]
  MIC: < 0.03 µg/mL
[3]
  minimal effective concentration: < 0.03 µg/mL
[4]
  MIC: 0.5 µg/mL
[5]
  AUC/dose: 0.42 µM·kg·h/mg
[6]
  bioavailability: 31%
[7]
  Activity: -4.5 deltalog10CFU
[8]
  Activity: -2.9 deltalog10CFU
[9]
  Activity: -2.4 deltalog10CFU
[10]
  clearance: 17 mL/min/kg
[11]
  half-life: 4.9 h
[12]
  clearance: 12 mL/min/kg
[13]
  half-life: 3.9 h
[14]
  AUC/dose: 0.56 µM·kg·h/mg
[15]
  bioavailability: 28%
[16]
  clearance: 6 mL/min/kg
[17]
  half-life: 9 h
[18]
  AUC/dose: 0.9 µM·kg·h/mg
[19]
  bioavailability: 21%
[20]
  clearance: 14 mL/min/kg
[21]
  half-life: 6.1 h
[22]
  AUC/dose: 0.08 µM·kg·h/mg
[23]
  bioavailability: 5%
[24]
  ED99: 1.2 mg/kg
[25]
  Activity: -4.01 deltalog10CFU
[26]
  survival at 12.5 mg/kg: 60%
[27]
  survival at 6.25 mg/kg: 40%
[28]
  survival at 3.125 mg/kg: 30%
[29]
  ED90: 31 mg/kg
[30]
  MST: 14.7 days
[31]
  MST: 12.4 days
[32]
  MST: 10.7 days
[33]
  survival at 1.56 mg/kg: 0%
[34]
  MST: 4.2 days
[35]
  ED50: 8.2 mg/kg
